Experimental data taken from ChEMBL document CHEMBL4043303, “Development of Novel Melanocortin Receptor Agonists Based on the Cyclic Peptide Framework of Sunflower Trypsin Inhibitor-1” (J Med Chem, 2018).
Active and inactive are the calls of the source. No cut-off for these calls is given here.

Columns and labels:
[1] = molecular target: T1, Melanocyte-stimulating hormone receptor (Homo sapiens, UniProt Q01726); experiment: Agonist activity at human MC1R expressed in low doxycyclin-treated HEK293 cell membranes assessed as increase in cAMP production up to 100 uM after 45 mins by HTRF method; assay type: functional, cell-based
T1 sequence (Q01726 whole entry, looked up): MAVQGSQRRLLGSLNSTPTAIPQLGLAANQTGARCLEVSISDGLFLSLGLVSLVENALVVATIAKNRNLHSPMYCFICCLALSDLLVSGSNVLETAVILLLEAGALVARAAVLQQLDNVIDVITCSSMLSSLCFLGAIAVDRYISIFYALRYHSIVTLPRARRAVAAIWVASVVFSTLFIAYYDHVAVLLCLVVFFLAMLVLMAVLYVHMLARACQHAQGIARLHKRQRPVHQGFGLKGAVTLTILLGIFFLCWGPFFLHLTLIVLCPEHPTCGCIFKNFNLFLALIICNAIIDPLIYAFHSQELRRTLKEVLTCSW
How it was run: (§1)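 Stable T-REx-293 clones (Zeocin-selected, human receptor cDNA in pcDNA4/TO), receptor expression induced with 0.1 ng/mL doxycycline for 24 h. 1000 cells/well in HBSS with Ca2+/Mg2+, 20 mM HEPES pH 7.4, 0.1% BSA. Stimulation for 45 min at 37 °C with 1 mM IBMX. cAMP read by LANCE HTRF (665/615 nm).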

Melanocortin receptor 5 [2] = molecular target: T2, Melanocortin receptor 5 (Homo sapiens, UniProt P33032); experiment: Displacement of [125I]-NDP-alpha-MSH from human MC5R LBD expressed in HEK293 cell membranes up to 100 uM incubated for 16 to 23 hrs in dark by scintillation proximity assay
T2 sequence (P33032 whole entry, the tested form may be a part): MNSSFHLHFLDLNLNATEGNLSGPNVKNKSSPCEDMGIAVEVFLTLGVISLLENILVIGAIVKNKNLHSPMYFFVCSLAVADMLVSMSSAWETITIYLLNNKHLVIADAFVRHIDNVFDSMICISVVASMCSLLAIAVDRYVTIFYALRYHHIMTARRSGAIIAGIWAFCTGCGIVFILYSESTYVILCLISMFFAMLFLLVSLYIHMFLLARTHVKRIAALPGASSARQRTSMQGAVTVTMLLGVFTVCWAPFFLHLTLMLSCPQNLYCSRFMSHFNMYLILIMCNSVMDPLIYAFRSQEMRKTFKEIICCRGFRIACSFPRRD

Melanocortin receptor 4 [3] = molecular target: T3, Melanocortin receptor 4 (Homo sapiens, UniProt P32245); experiment: Agonist activity at human MC4R expressed in low doxycyclin-treated HEK293 cell membranes assessed as increase in cAMP production up to 100 uM after 45 mins by HTRF method; assay type: functional, cell-based; how it was run: as §1
T3 sequence (P32245 whole entry, the tested form may be a part): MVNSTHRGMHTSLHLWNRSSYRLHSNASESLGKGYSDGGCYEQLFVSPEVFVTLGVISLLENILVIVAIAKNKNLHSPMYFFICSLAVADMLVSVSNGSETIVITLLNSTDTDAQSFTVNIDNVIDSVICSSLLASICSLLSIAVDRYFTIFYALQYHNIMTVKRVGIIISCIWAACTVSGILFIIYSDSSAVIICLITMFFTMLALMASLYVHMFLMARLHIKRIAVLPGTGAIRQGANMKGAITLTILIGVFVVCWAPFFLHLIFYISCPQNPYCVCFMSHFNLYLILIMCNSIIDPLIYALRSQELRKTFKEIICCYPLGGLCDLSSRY

Melanocortin receptor 4 [4] = molecular target: T3, Melanocortin receptor 4; experiment: Displacement of [125I]-NDP-alpha-MSH from human MC4R LBD expressed in HEK293 cell membranes up to 100 uM incubated for 16 to 23 hrs in dark by scintillation proximity assay
[5] = molecular target: T1, Melanocyte-stimulating hormone receptor; experiment: Displacement of [125I]-NDP-alpha-MSH from human MC1R LBD expressed in HEK293 cell membranes up to 100 uM incubated for 16 to 23 hrs in dark by scintillation proximity assay
Melanocortin receptor 3 [6] = molecular target: T4, Melanocortin receptor 3 (Homo sapiens, UniProt P41968); experiment: Displacement of [125I]-NDP-alpha-MSH from human MC3R LBD expressed in HEK293 cell membranes up to 100 uM incubated for 16 to 23 hrs in dark by scintillation proximity assay
T4 sequence (P41968 whole entry, the tested form may be a part): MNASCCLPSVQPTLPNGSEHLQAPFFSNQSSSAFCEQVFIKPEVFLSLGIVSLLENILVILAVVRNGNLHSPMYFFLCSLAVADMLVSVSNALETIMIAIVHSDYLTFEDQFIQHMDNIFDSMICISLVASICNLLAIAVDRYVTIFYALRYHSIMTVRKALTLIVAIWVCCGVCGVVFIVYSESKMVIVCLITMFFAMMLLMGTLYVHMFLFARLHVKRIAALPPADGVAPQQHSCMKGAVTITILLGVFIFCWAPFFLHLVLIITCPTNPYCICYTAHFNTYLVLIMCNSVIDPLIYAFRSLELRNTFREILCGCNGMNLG

Melanocortin receptor 3 [7] = molecular target: T4, Melanocortin receptor 3; experiment: Agonist activity at human MC3R expressed in low doxycyclin-treated HEK293 cell membranes assessed as increase in cAMP production up to 100 uM after 45 mins by HTRF method; assay type: functional, cell-based; how it was run: as §1
Melanocortin receptor 4 [8] = molecular target: T3, Melanocortin receptor 4; experiment: Agonist activity at human MC4R expressed in high doxycyclin-treated HEK293 cell membranes assessed as increase in cAMP production up to 100 uM after 15 mins by HTRF method; assay type: functional, cell-based
How it was run: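 Stable T-REx-293 clone expressing human MC4R, induced with 10 ng/mL doxycycline for 24 h. 1000 cells/well in HBSS/20 mM HEPES pH 7.4/0.1% BSA. Stimulation for 15 min at 37 °C with 1 mM IBMX. LANCE HTRF cAMP read-out.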

[9] = Solubility of the compound in water at 1 mM; assay type: physicochemical; details: buffer, 1000 µM
[10] = molecular target: T1, Melanocyte-stimulating hormone receptor; experiment: Agonist activity at human MC1R expressed in low doxycyclin-treated HEK293 cell membranes assessed as increase in cAMP production after 45 mins by HTRF method; assay type: functional, cell-based
Melanocortin receptor 3 [11] = molecular target: T4, Melanocortin receptor 3; experiment: Displacement of [125I]-NDP-alpha-MSH from human MC3R LBD expressed in HEK293 cell membranes incubated for 16 to 23 hrs in dark by scintillation proximity assay; parameters: concentration or dose not given beside the values; details: concentration not given here
[12] = molecular target: T1, Melanocyte-stimulating hormone receptor; experiment: Displacement of [125I]-NDP-alpha-MSH from human MC1R LBD expressed in HEK293 cell membranes up to 1 uM incubated for 16 to 23 hrs in dark by scintillation proximity assay
Melanocortin receptor 4 [13] = molecular target: T3, Melanocortin receptor 4; experiment: Agonist activity at human MC4R expressed in high doxycyclin-treated HEK293 cell membranes assessed as increase in cAMP production after 15 mins by HTRF method; assay type: functional, cell-based
How it was run: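 T-REx-293 cells stably expressing doxycycline-inducible human MC1R, MC3R or MC4R; expression induced 24 h with 0.1 ng/mL (low) or 10 ng/mL (high, MC4R only) doxycycline. 1000 cells/well in HBSS, 20 mM HEPES pH 7.4, 0.1% BSA, 1 mM IBMX; stimulated at 37 °C. Time-resolved FRET cAMP read-out normalized to NDP-α-MSH maximum.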

Melanocortin receptor 5 [14] = molecular target: T2, Melanocortin receptor 5; experiment: Displacement of [125I]-NDP-alpha-MSH from human MC5R LBD expressed in HEK293 cell membranes incubated for 16 to 23 hrs in dark by scintillation proximity assay; parameters: concentration or dose not given beside the values; details: concentration not given here

| SMILES | Activity [1] | inhibition (Melanocortin receptor 5 [2]) | Activity (Melanocortin receptor 4 [3]) | inhibition (Melanocortin receptor 4 [4]) | inhibition [5] | inhibition (Melanocortin receptor 3 [6]) | Activity (Melanocortin receptor 3 [7]) | Activity (Melanocortin receptor 4 [8]) | solubility [9] | Activity [10] | inhibition (Melanocortin receptor 3 [11]) | inhibition [12] | Activity (Melanocortin receptor 4 [13]) | inhibition (Melanocortin receptor 5 [14]) |
| --- | --- | --- | --- | --- | --- | --- | --- | --- | --- | --- | --- | --- | --- | --- |
| CC[C@H](C)[C@@H]1NC(=O)[C@@H]2CCCN2C(=O)[C@@H]2CCCN2C(=O)[C@H]([C@@H](C)CC)NC(=O)[C@H](CO)NC(=O)[C@H](CCCCN)NC(=O)[C@H]([C@@H](C)O)NC(=O)[C@@H]2CSSC[C@H](NC1=O)C(=O)N[C@@H](Cc1ccccc1)C(=O)N1CCC[C@H]1C(=O)N[C@@H](CC(=O)O)C(=O)NCC(=O)N[C@@H](CCCNC(=N)N)C(=O)N2 | inactive | inactive | inactive | inactive | inactive | inactive | inactive | inactive | Soluble | – | – | – | – | – |
| CC[C@H](C)[C@@H]1NC(=O)[C@@H]2CCCN2C(=O)[C@H](Cc2c[nH]c3ccccc23)NC(=O)[C@H](CCCNC(=N)N)NC(=O)[C@H](Cc2ccccc2)NC(=O)[C@H](Cc2cnc[nH]2)NC(=O)[C@H]([C@@H](C)O)NC(=O)[C@@H]2CSSC[C@H](NC1=O)C(=O)N[C@@H](Cc1ccccc1)C(=O)N1CCC[C@H]1C(=O)N[C@@H](CC(=O)O)C(=O)NCC(=O)N[C@@H](CCCNC(=N)N)C(=O)N2 | – | – | inactive | inactive | – | – | inactive | – | Soluble | 100% | 100% | inactive | 100% | 100% |
